From ChEMBL document CHEMBL3044834, “Novel protoporphyrinogen oxidase inhibitors: 3H-pyrazolo[3,4-d][1,2,3]triazin-4-one derivatives” (J Agric Food Chem, 2008)

System: Amaranthus retroflexus
Assay: Herbicidal activity against Amaranthus retroflexus assessed as inhibition of fresh weed plant weight at 187.5 g/ha using pre-emergence treatment protocol
Format: functional

Compound | inhibition at 187.5 g/ha [%]
C#CCN1C(=O)COc2cc(F)c(-n3nnc4c(cnn4C)c3=O)cc21 | 66

System: Echinochloa crus-galli
Assay: Herbicidal activity against Echinochloa crus-galli (barnyard grass) assessed as inhibition of fresh weed plant weight at 187.5 g/ha using pre-emergence treatment protocol
Format: functional
In short: (§1)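 Test compounds made up as emulsions by dissolving in 100 µL N,N-dimethylformamide, then adding a little Tween 20 and water. For post-emergence, weed seedlings at one leaf and one stem were sprayed at the same rates as the pre-emergence test. Fresh weight was recorded 15 days after treatment and expressed as percent inhibition versus controls. All treatments were run in triplicate.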

Compound | inhibition at 187.5 g/ha [%]
C#CCN1C(=O)COc2cc(F)c(-n3nnc4c(cnn4C)c3=O)cc21 | 48.4

System: Brassica rapa subsp. oleifera
Assay: Herbicidal activity against Brassica rapa subsp. oleifera assessed as inhibition of fresh weed plant weight at 375 g/ha using pre-emergence treatment protocol
Format: functional

Compound | inhibition at 375 g/ha [%]
C#CCN1C(=O)COc2cc(F)c(-n3nnc4c(cnn4C)c3=O)cc21 | 95.6

System: Amaranthus retroflexus
Assay: Herbicidal activity against Amaranthus retroflexus assessed as inhibition of fresh weed plant weight at 1500 g/ha using pre-emergence treatment protocol
Format: functional

Compound | inhibition at 1500 g/ha [%]
C#CCN1C(=O)COc2cc(F)c(-n3nnc4c(cnn4C)c3=O)cc21 | 100

System: Digitaria sanguinalis
Assay: Herbicidal activity against Digitaria sanguinalis (hairy crabgrass) assessed as inhibition of fresh weed plant weight at 1500 g/ha using post-emergence treatment protocol
Format: functional
In short: as §1

Compound | inhibition at 1500 g/ha [%]
C#CCN1C(=O)COc2cc(F)c(-n3nnc4c(cnn4C)c3=O)cc21 | 39.2

System: Digitaria sanguinalis
Assay: Herbicidal activity against Digitaria sanguinalis (hairy crabgrass) assessed as inhibition of fresh weed plant weight at 375 g/ha using pre-emergence treatment protocol
Format: functional

Compound | inhibition at 375 g/ha [%]
C#CCN1C(=O)COc2cc(F)c(-n3nnc4c(cnn4C)c3=O)cc21 | 100

System: Brassica rapa subsp. oleifera
Assay: Herbicidal activity against Brassica rapa subsp. oleifera assessed as inhibition of fresh weed plant weight at 93.75 g/ha using pre-emergence treatment protocol
Format: functional

Compound | inhibition at 93.75 g/ha [%]
C#CCN1C(=O)COc2cc(F)c(-n3nnc4c(cnn4C)c3=O)cc21 | 47.3

System: Brassica rapa subsp. oleifera
Assay: Herbicidal activity against Brassica rapa subsp. oleifera assessed as inhibition of fresh weed plant weight at 187.5 g/ha using pre-emergence treatment protocol
Format: functional

Compound | inhibition at 187.5 g/ha [%]
C#CCN1C(=O)COc2cc(F)c(-n3nnc4c(cnn4C)c3=O)cc21 | 77.7

System: Echinochloa crus-galli
Assay: Herbicidal activity against Echinochloa crus-galli (barnyard grass) assessed as inhibition of fresh weed plant weight at 93.75 g/ha using pre-emergence treatment protocol
Format: functional

Compound | inhibition at 93.75 g/ha [%]
C#CCN1C(=O)COc2cc(F)c(-n3nnc4c(cnn4C)c3=O)cc21 | 47.1

System: Brassica rapa subsp. oleifera
Assay: Herbicidal activity against Brassica rapa subsp. oleifera assessed as inhibition of fresh weed plant weight at 1500 g/ha using pre-emergence treatment protocol
Format: functional

Compound | inhibition at 1500 g/ha [%]
C#CCN1C(=O)COc2cc(F)c(-n3nnc4c(cnn4C)c3=O)cc21 | 98.8

System: Digitaria sanguinalis
Assay: Herbicidal activity against Digitaria sanguinalis (hairy crabgrass) assessed as inhibition of fresh weed plant weight at 93.75 g/ha using pre-emergence treatment protocol
Format: functional

Compound | inhibition at 93.75 g/ha [%]
C#CCN1C(=O)COc2cc(F)c(-n3nnc4c(cnn4C)c3=O)cc21 | 26.8

System: Echinochloa crus-galli
Assay: Herbicidal activity against Echinochloa crus-galli (barnyard grass) assessed as inhibition of fresh weed plant weight at 750 g/ha using pre-emergence treatment protocol
Format: functional

Compound | inhibition at 750 g/ha [%]
C#CCN1C(=O)COc2cc(F)c(-n3nnc4c(cnn4C)c3=O)cc21 | 100

System: Echinochloa crus-galli
Assay: Herbicidal activity against Echinochloa crus-galli (barnyard grass) assessed as inhibition of fresh weed plant weight at 375 g/ha using pre-emergence treatment protocol
Format: functional
In short: as §1

Compound | inhibition at 375 g/ha [%]
C#CCN1C(=O)COc2cc(F)c(-n3nnc4c(cnn4C)c3=O)cc21 | 94.8

System: Amaranthus retroflexus
Assay: Herbicidal activity against Amaranthus retroflexus assessed as inhibition of fresh weed plant weight at 1500 g/ha using post-emergence treatment protocol
Format: functional
In short: as §1

Compound | inhibition at 1500 g/ha [%]
C#CCN1C(=O)COc2cc(F)c(-n3nnc4c(cnn4C)c3=O)cc21 | 71.8

System: Amaranthus retroflexus
Assay: Herbicidal activity against Amaranthus retroflexus assessed as inhibition of fresh weed plant weight at 93.75 g/ha using pre-emergence treatment protocol
Format: functional

Compound | inhibition at 93.75 g/ha [%]
C#CCN1C(=O)COc2cc(F)c(-n3nnc4c(cnn4C)c3=O)cc21 | 60.2

System: Digitaria sanguinalis
Assay: Herbicidal activity against Digitaria sanguinalis (hairy crabgrass) assessed as inhibition of fresh weed plant weight at 1500 g/ha using pre-emergence treatment protocol
Format: functional

Compound | inhibition at 1500 g/ha [%]
C#CCN1C(=O)COc2cc(F)c(-n3nnc4c(cnn4C)c3=O)cc21 | 100

System: Amaranthus retroflexus
Assay: Herbicidal activity against Amaranthus retroflexus assessed as inhibition of fresh weed plant weight at 375 g/ha using pre-emergence treatment protocol
Format: functional

Compound | inhibition at 375 g/ha [%]
C#CCN1C(=O)COc2cc(F)c(-n3nnc4c(cnn4C)c3=O)cc21 | 96.3

System: Brassica rapa subsp. oleifera
Assay: Herbicidal activity against Brassica rapa subsp. oleifera assessed as inhibition of fresh weed plant weight at 1500 g/ha using post-emergence treatment protocol
Format: functional
In short: as §1

Compound | inhibition at 1500 g/ha [%]
C#CCN1C(=O)COc2cc(F)c(-n3nnc4c(cnn4C)c3=O)cc21 | 45.6

System: Brassica rapa subsp. oleifera
Assay: Herbicidal activity against Brassica rapa subsp. oleifera assessed as inhibition of fresh weed plant weight at 750 g/ha using pre-emergence treatment protocol
Format: functional

Compound | inhibition at 750 g/ha [%]
C#CCN1C(=O)COc2cc(F)c(-n3nnc4c(cnn4C)c3=O)cc21 | 97.1

System: Echinochloa crus-galli
Assay: Herbicidal activity against Echinochloa crus-galli (barnyard grass) assessed as inhibition of fresh weed plant weight at 1500 g/ha using post-emergence treatment protocol
Format: functional
In short: as §1

Compound | inhibition at 1500 g/ha [%]
C#CCN1C(=O)COc2cc(F)c(-n3nnc4c(cnn4C)c3=O)cc21 | 58.4

System: Digitaria sanguinalis
Assay: Herbicidal activity against Digitaria sanguinalis (hairy crabgrass) assessed as inhibition of fresh weed plant weight at 187.5 g/ha using pre-emergence treatment protocol
Format: functional

Compound | inhibition at 187.5 g/ha [%]
C#CCN1C(=O)COc2cc(F)c(-n3nnc4c(cnn4C)c3=O)cc21 | 80

System: Amaranthus retroflexus
Assay: Herbicidal activity against Amaranthus retroflexus assessed as inhibition of fresh weed plant weight at 750 g/ha using pre-emergence treatment protocol
Format: functional
In short: as §1

Compound | inhibition at 750 g/ha [%]
C#CCN1C(=O)COc2cc(F)c(-n3nnc4c(cnn4C)c3=O)cc21 | 100

System: Echinochloa crus-galli
Assay: Herbicidal activity against Echinochloa crus-galli (barnyard grass) assessed as inhibition of fresh weed plant weight at 1500 g/ha using pre-emergence treatment protocol
Format: functional

Compound | inhibition at 1500 g/ha [%]
C#CCN1C(=O)COc2cc(F)c(-n3nnc4c(cnn4C)c3=O)cc21 | 100

System: Digitaria sanguinalis
Assay: Herbicidal activity against Digitaria sanguinalis (hairy crabgrass) assessed as inhibition of fresh weed plant weight at 750 g/ha using pre-emergence treatment protocol
Format: functional

Compound | inhibition at 750 g/ha [%]
C#CCN1C(=O)COc2cc(F)c(-n3nnc4c(cnn4C)c3=O)cc21 | 100
